A short description of this data set: Toxicity liver stage against HepG2, at 10uM. The data set is classed as cell-based. To be noted: human, HepG2-A16-CD81EGFP cells; read-out: INHIBITION
Further details: test concentration 10 uM, cell line HepG2-A16-CD81EGFP. The method in brief:
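Uninfected HepG2-A16-CD81EGFP cells, 3 × 10^3 per well, 1536-well, plated on prespotted compound at 10 μM final, parasite-free screening media added to match infected plates; puromycin 10 μM positive, DMSO 0.5% negative; run in parallel with 48 h PbLuc assay at 37 °C, 5% CO2; viability by CellTiter-Glo luminescence, normalized to controls.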

Consider `O=C(NCC1CCCO1)c1nc2c(s1)CCCN2Cc1ccccc1` (configuration not stated), for which the cytotoxicity at 10 µM came out at 1.84%.
To `CCn1cc(NC(=O)NCCN2CCc3ccccc3C2)cn1` belongs -2.87%; to `CC(=O)N1CCCCCC1C1CCN(Cc2nc(C3CC3)no2)CC1` (configuration not stated), -56.4%; to `CO[C@H]1CN(C(=O)c2ccc3oc(C)cc3c2)C[C@@]12CCCO2`, -6.14%.
On to `Cn1cc(S(=O)(=O)NCc2ccsc2)cn1`, for which the cytotoxicity at 10 µM was 0.978%.
Regarding `CN(C)C(=O)[C@@H]1CC[C@@H]2[C@@H](CCN2Cc2nccs2)O1`, the cytotoxicity at 10 µM stood at 1.97%.
To `Cn1cnc(S(=O)(=O)N2CCN(CC3CC3)c3ncccc3C2)c1` belongs -160%; to `COc1ccc(NC(=O)c2ccco2)c(N2CCN(C(C)=O)CC2)n1`, -10.2%.
In the case of `O=C(c1ccccn1)N1C[C@H]2CC[C@@H](C1)N(C(=O)CCN1CCCC1)C2`, the cytotoxicity at 10 µM worked out at 3.92%.
As for `CC1(C)Cc2ccccc2-c2nc(NCCO)[nH]c(=O)c21`, the cytotoxicity at 10 µM is -5.46%.
To `CCCC(NC(=O)c1cc(C)ccc1C)c1nnn[nH]1` (configuration not stated) belongs -9.11%.
On to `CCCC(=O)N1CCC(O)(Cn2c(CC)nc3ccccc3c2=O)CC1`, for which the cytotoxicity at 10 µM was -2.03%.
With `CN(CC1COc2ccccc2O1)C(=O)C1=NN(C)C(=O)CC1` (configuration not stated), the cytotoxicity at 10 µM was -52.2%.
Regarding `CCNC(=O)[C@@H]1C[C@@H](n2cc(CC3CCCCC3)nn2)CN1`, the cytotoxicity at 10 µM came out at 5.42%.
To `Cc1noc(C)c1-c1cc(CCC2CN(C(=O)C(C)C)CCO2)ncn1` (configuration not stated) belongs 4.16%.
To `CC(C)c1n[nH]c(C2CN(C(=O)CCc3cscn3)CCO2)n1` (configuration not stated) belongs -1.51%; to `O=C(COCCc1ccccc1)N1CCCC(n2cncn2)C1` (configuration not stated), -27.8%; to `Cc1noc(C)c1CC(=O)NCC(C)N1CCOCC1` (configuration not stated), -52%.
For the molecule `CSc1ncnc(NCc2ccco2)c1C#N`, the cytotoxicity at 10 µM is 0.0868%.
Consider `Cc1cnn(C(C)C2CC2)c1NC(=O)c1ccncc1` (configuration not stated), for which the cytotoxicity at 10 µM is -8.48%.
To `Cc1ccc(OC2(C(=O)O)CCN(C(=O)CCc3ccco3)CC2)cc1` belongs -8.06%; to `Cc1cc(C)n(-c2ccc(CNCc3ccc(F)c(F)c3)cn2)n1`, -8.77%.
As to `c1ccc(CN2CCc3ncnc(N4CCCC4)c3CC2)nc1`, the cytotoxicity at 10 µM was -8.35%.
To `CC(C)Cn1cncc1Cn1cccc(C(F)(F)F)c1=O` belongs -10.2%; to `Cn1cc(C2=NOC(C(=O)NC3(c4cccc(F)c4)CCCC3)C2)cn1` (configuration not stated), 1.53%.
To `CC(=O)Nc1cccc(OCCNC(=O)N(C)Cc2ccncc2)c1` belongs 4.77%.
Consider `O=C(NCCSC1CCCC1)c1cc(Cl)ccn1`, for which the cytotoxicity at 10 µM is -15.5%.
With `Cc1noc(C)c1CN1C[C@H](OCC(=O)N(C)C)[C@H]2OCCC[C@H]21`, the cytotoxicity at 10 µM worked out at 8.34%.
To `CC(C)Cn1cc(NC(=O)NC(C)(C)c2nccs2)cn1` belongs 7.44%; to `Cc1nc(CN2CCOC(c3nc(C(C)C)n[nH]3)C2)oc1C` (configuration not stated), -7.98%.
With `Cc1cc2n(n1)CC(CNC1CCN(c3ccc(F)cc3)CC1)CN2` (configuration not stated), the cytotoxicity at 10 µM was -10.3%.
With `Cc1nnnn1-c1cc(NCc2cccc(C#N)c2)ccc1F`, the cytotoxicity at 10 µM turned out to be 7.09%.
To `CC(=O)NCC(=O)N1C[C@H](OCc2cccnc2)[C@H]2COC[C@H]21` belongs -7.12%.
Take `Cn1nnnc1SCCNC(=O)C1CCN(C(=O)C2CCC2)CC1`: the cytotoxicity at 10 µM is -3.22%.
In the case of `Cc1cc(NCCS(C)(=O)=O)n2nc(C)cc2n1`, the cytotoxicity at 10 µM was -14%.
To `Cc1ccc2nc(C)c(C)c(C(=O)NCCCn3ccnn3)c2c1` belongs 17.8%.
`Cc1nc(C2CCN(S(=O)(=O)c3ccc4c(c3)CCC4)CC2)n[nH]1`: the cytotoxicity at 10 µM is -1.24%.
To `COCc1ncn2c1CN(S(=O)(=O)c1ccc(C)cc1)CC2` belongs -1.18%; to `CNC(=O)c1ccc(-c2ccc(CNC(=O)COC)cc2)nc1C`, -5.52%; to `CCOC1CC2(CCN(C(=O)COC)CC2)c2cc(F)ccc21` (configuration not stated), -136%.
To `O=C(Cc1cccc(F)c1)NCCNCc1ccc2c(c1)CCO2` belongs -12.5%.
To `NC(=O)C1CCCN1Cc1cccc(NC(=O)c2cc(Cl)cc(Cl)c2)c1` (configuration not stated) belongs 21.3%; to `CCOCC1CN(Cc2ccc(F)cc2)Cc2nn(C)cc21` (configuration not stated), -83.3%.
On to `CN(C)CCO[C@H]1CN(Cc2ccco2)[C@@H]2COC[C@H]12`, for which the cytotoxicity at 10 µM was -98.2%.
To `Cn1cc(CN2CCCC(O)C2)c(-c2ccccc2F)n1` (configuration not stated) belongs -2.31%; to `CCc1cc(N2CCN(C(C)=O)CC2)n2nc(C)c(C)c2n1`, 3.96%; to `CCN(CC)CCNC(=O)c1cc(C(C)C)nc(N2CCCC2)n1`, -2.44%.
In the case of `Cc1nc2n(n1)CC(NCc1nc(-c3cccs3)no1)CC2` (configuration not stated), the cytotoxicity at 10 µM is -1.66%.
To `CC(C)CCN(C(=O)c1cccc(NC(N)=O)c1)C1CC1` belongs -6.46%; to `CC(C)c1nccn1C1CCCN(C(=O)c2cc(C(N)=O)cs2)C1` (configuration not stated), -2.61%; to `CCc1nnc(Nc2cccc(C3CCN(C(C)=O)CC3)n2)s1`, 0.579%.
Take `CCC(=O)Nc1cc(Cl)ccc1C(=O)N(C)Cc1noc(CC)n1`: the cytotoxicity at 10 µM turned out to be 7.1%.
To `COc1cccc(NC(=O)CN2CCN(S(C)(=O)=O)CC2)c1` belongs -1%.
Consider `CCC(NC(=O)NCc1cccc(N(C)C)n1)c1ccccc1OC` (configuration not stated), for which the cytotoxicity at 10 µM amounted to 29.1%.
As for `Fc1cccnc1N1CCOCC2(CCCNC2)C1` (configuration not stated), the cytotoxicity at 10 µM is 3.44%.
As for `CN(Cc1nc2ccccc2n1C)C(=O)CCc1cscn1`, the cytotoxicity at 10 µM is -159%.
For `COCCC1(CNC(=O)NCC2CCC2)CCC1`, the cytotoxicity at 10 µM was -10.1%.
In the case of `Cc1cc(C)cc(OCCC(=O)N2CCCC(n3cncn3)C2)c1` (configuration not stated), the cytotoxicity at 10 µM was -3.76%.
To `Cc1nn(CC(C)C)c(N(C)C)c1CNCc1ccc2c(c1)OCO2` belongs -1.05%; to `c1cc(-c2c[nH]c([C@@H]3COCCN3CC3CC3)n2)ccn1`, 6.82%.
`Cc1ccc2c(c1)OC(C)CN2C(=O)c1c[nH]c(C)cc1=O` (configuration not stated): the cytotoxicity at 10 µM worked out at 2.36%.
Regarding `Cc1ccccc1CNC(Cn1cncn1)c1ccccc1` (configuration not stated), the cytotoxicity at 10 µM was -1.45%.
To `Cc1nc(CN2CCOC(CNc3cccnn3)C2)cs1` (configuration not stated) belongs -12%.
To `COc1cccc2sc(N3CC(OC(C)=O)C3)nc12` belongs -6.67%; to `O=C(NC[C@]1(O)CN(Cc2ccccc2F)C[C@H]1O)c1ccccn1`, 1.15%; to `COC1CCCN(Cc2cc(O)c3cc(C)cc(C)c3n2)C1` (configuration not stated), 3.54%.
To `CCc1ccc(C(NCC(N)=O)C(C)(C)C)o1` (configuration not stated) belongs -7.21%; to `O=C1Nc2ccccc2C12CCN(c1nccs1)CC2`, -0.449%.
Take `N#CCc1ccc(NC(=O)N[C@H](CO)Cc2ccc(O)cc2)cc1`: the cytotoxicity at 10 µM is -1.8%.
To `CN(C)C(=O)CN1C(=O)CCC12CCN(Cc1ccsc1)CC2` belongs -3.13%; to `Cc1ccc(-c2nnc(CNCCn3cccn3)o2)cc1`, -26.1%; to `Cc1cnn(CC(C)NCc2ccc(OCc3cccnc3)cc2)c1` (configuration not stated), -1.07%.
Turning to `O=C(c1cc[nH]n1)N1CCCC1c1cncc(CN2CCOCC2)n1` (configuration not stated), the cytotoxicity at 10 µM turned out to be 9.31%.
With `Cc1nnc(CN2CCOC(c3ccc(Cl)c(Cl)c3)C2)o1` (configuration not stated), the cytotoxicity at 10 µM is -1.11%.
To `O=C(N[C@@H]1CC[C@@H](N2CCOCC2)[C@@H]1O)c1cnn2cccnc12` belongs -27.1%; to `O=C(c1c[nH]cn1)N1CCOCC2(C1)CN(c1ccccc1)C(=O)CO2` (configuration not stated), -7.27%.
With `CS(=O)(=O)N1CCCc2sc(C(=O)NC3CC3)nc21`, the cytotoxicity at 10 µM is -143%.
Turning to `CCN1CCN(C2CCN(Cc3nnc(C4CC4)o3)CC2)C1=O`, the cytotoxicity at 10 µM turned out to be 1.75%.
As to `COc1ccc(CN2CCC(C(N)=O)C2)c(Br)c1OC` (configuration not stated), the cytotoxicity at 10 µM was found to be 5.15%.
With `O=C(C1CCCCC1)N1CCN(Cc2nc(-c3ccco3)no2)CC1`, the cytotoxicity at 10 µM is -1.01%.
In the case of `CC(=O)c1cccc(S(=O)(=O)NCC(C)(O)c2cccs2)c1` (configuration not stated), the cytotoxicity at 10 µM was -17%.
To `COc1ccc(OCCN2CCOCS2(=O)=O)cc1` belongs 2.6%.
On to `Cc1cccc(C2(O)CCN(C(=O)c3ccc(N(C)C)cc3)CC2)c1C`, for which the cytotoxicity at 10 µM is -2.96%.
Regarding `COc1ccc2cc(NC(=O)CCNc3ncccn3)cnc2c1`, the cytotoxicity at 10 µM is -43%.
Take `O=C(N[C@H]1CN[C@H]2CCCO[C@H]21)c1cccnc1`: the cytotoxicity at 10 µM was -9.99%.
Turning to `CC(C(=O)N1CCCC1)N1CCCN(C(=O)Oc2ccccc2)CC1` (configuration not stated), the cytotoxicity at 10 µM was determined as 3.4%.
To `O=C(C1CCS(=O)(=O)C1)N1CCC(=Cc2cccc(F)c2)CC1` (configuration not stated) belongs 10.6%; to `Cc1cccc(N2CCN(CC(=O)N3CCCC(N(C)C)CC3)CC2)c1` (configuration not stated), -3.73%; to `Cc1cc(NC(=O)Cn2ncc(Br)c2C)no1`, 4.12%.
In the case of `CN(CC(=O)NS(=O)(=O)c1ccc(F)cc1)Cc1ccccc1`, the cytotoxicity at 10 µM stood at 14.3%.
Turning to `O=C(Nc1ccccc1)C1CCCN(c2cc(-n3cncn3)ncn2)C1` (configuration not stated), the cytotoxicity at 10 µM is -2.1%.
To `O=C(CC[C@@H]1CCCN2CCCC[C@H]12)NCCc1nc(O)cc(O)n1` belongs -0.392%; to `CCOCCNC(=O)[C@@H]1CCCN1c1nccc(Nc2ccccc2)n1`, 2.66%.
Regarding `CCOC(=O)c1coc(N2CCN(C(=O)c3cccc(OC)c3)CC2)n1`, the cytotoxicity at 10 µM is 8.15%.
To `CC(C)(O)CN1CCN(C(=O)COC2CCCC2)CC1` belongs 1.46%; to `CC(C)n1c(C2CCCN(CCS(C)(=O)=O)C2)nc2ccccc21` (configuration not stated), -10.4%.
Turning to `Cc1ccc(C(=O)NCCCn2cccn2)c(=O)[nH]1`, the cytotoxicity at 10 µM is 3.54%.

Source of the values: ChEMBL document CHEMBL4513216, “Probing the Open Global Health Chemical Diversity Library for Multistage-Active Starting Points for Next-Generation Antimalarials” (ACS Infect Dis, 2020).
